ChEMBL document CHEMBL1629624, “In vitro and in vivo studies to characterize the clearance mechanism and potential cytochrome P450 interactions of anidulafungin” (Antimicrob Agents Chemother, 2009)

Tests used:
Assay type in all cases: ADME, organism-based
[1] = Cmax in human whole blood at 100 uCi, iv by liquid scintillation counting; set-up: route intravenous; conditions: in vivo
In short: (§1)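 Nine healthy men, single i.v. infusion of [14C]drug (planned 100 mg/100 μCi, mean delivered 95 μCi) over 100 min. Heparinized blood sampled from 0 to 18 h, then daily through day 10, plus follow-up. Total radioactivity in plasma and whole blood by liquid scintillation counting, reported as mg equivalents. Noncompartmental analysis; values are means (%CV).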

[2] = Clearance in human whole blood at 100 uCi, iv by liquid scintillation counting; conditions: in vivo; in short: as §1
[3] = tested on: Plasma; test: Tmax in human plasma at 100 uCi, iv by liquid scintillation counting; conditions: in vivo; in short: as §1
[4] = Drug level in human assessed as radioactive drug recovery in feces at 100 uCi, iv after 216 hrs by liquid scintillation counting; conditions: in vivo
In short: (§2)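 Nine healthy men given a single i.v. infusion of [14C]drug. Urine collected predose, at 0-2, 2-4, 4-8 and 8-24 h, then every 24 h to day 10. Feces collected predose and every 24 h to day 10. Radioactivity measured by liquid scintillation counting and totalled as cumulative percent of dose through 216 h.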

[5] = Drug level in bile-duct cannulated Sprague-Dawley rat assessed as radioactive drug recovery in carcass at 5 mg/kg, iv after 168 hrs by liquid scintillation counting; set-up: dose 5 mg/kg, route intravenous; conditions: in vivo
In short: (§3)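 Male Sprague-Dawley rats, single i.v. bolus of [14C]drug. Five bile duct-cannulated rats: bile collected at 0-4, 4-8 and 8-24 h, then every 24 h to 168 h. Three noncannulated rats were killed at 168 h. Urine and feces collected over set intervals; carcass and cage washings taken at sacrifice. Liquid scintillation counting, expressed as percent of dose.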

[6] = Mean residence time in human whole blood at 100 uCi, iv by liquid scintillation counting; conditions: in vivo; in short: as §1
[7] = Drug level in human assessed as radioactive drug recovery in urine at 100 uCi, iv after 216 hrs by liquid scintillation counting; conditions: in vivo; in short: as §2
[8] = Half life in human whole blood at 100 uCi, iv by liquid scintillation counting; in short: as §1
[9] = Drug level in noncannulated Sprague-Dawley rat assessed as radioactive drug recovery in carcass at 5 mg/kg, iv after 168 hrs by liquid scintillation counting; set-up: dose 5 mg/kg, route intravenous; conditions: in vivo; in short: as §3
[10] = tested on: Plasma; test: Tmax in Sprague-Dawley rat plasma at 5 mg/kg, iv by liquid scintillation counting; set-up: dose 5 mg/kg, route intravenous; conditions: in vivo
In short: (§4)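 Male Sprague-Dawley rats, single i.v. bolus of [14C]drug. Blood by cardiac puncture from three noncannulated rats killed at each time from 0.25 to 168 h; plasma separated from an aliquot. Radioactivity by liquid scintillation counting. Parameters come from a composite profile of mean values, taking 1 g as equal to 1 ml.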

[11] = Tmax in human whole blood at 100 uCi, iv by liquid scintillation counting; conditions: in vivo; in short: as §1
[12] = tested on: Plasma; test: Volume of distribution at steady state in human plasma at 100 uCi, iv by liquid scintillation counting; conditions: in vivo
In short: (§5)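 Healthy adult men (n = 9), single i.v. infusion of [14C]drug over 100 min at 1 mg/min. 100 mg/100 μCi was planned; the mean actually given was 88.3 mg and 95 μCi. Heparinized samples drawn from 0 h through day 10 and at follow-up. Total radioactivity in plasma or whole blood counted by liquid scintillation and expressed as mg equivalents. Noncompartmental analysis, given as mean (%CV).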

[13] = Drug level in bile-duct cannulated Sprague-Dawley rat assessed as radioactive drug recovery in feces at 5 mg/kg, iv after 168 hrs by liquid scintillation counting; set-up: dose 5 mg/kg, route intravenous; conditions: in vivo; in short: as §3
[14] = tested on: Plasma; test: Volume of distribution at steady state in Sprague-Dawley rat plasma at 5 mg/kg, iv by liquid scintillation counting; set-up: dose 5 mg/kg, route intravenous; conditions: in vivo; in short: as §4
[15] = Drug level in bile-duct cannulated Sprague-Dawley rat assessed as radioactive drug recovery in bile at 5 mg/kg, iv after 168 hrs by liquid scintillation counting; set-up: dose 5 mg/kg, route intravenous; conditions: in vivo; in short: as §3
[16] = tested on: Plasma; test: Clearance in human plasma at 100 uCi, iv by liquid scintillation counting; conditions: in vivo; in short: as §1
[17] = Cmax in Sprague-Dawley rat whole blood at 5 mg/kg, iv by liquid scintillation counting; set-up: dose 5 mg/kg, route intravenous; conditions: in vivo; in short: as §4
[18] = Tmax in Sprague-Dawley rat whole blood at 5 mg/kg, iv by liquid scintillation counting; set-up: dose 5 mg/kg, route intravenous; conditions: in vivo; in short: as §4
[19] = tested on: Plasma; test: Mean residence time in human plasma at 100 uCi, iv by liquid scintillation counting; conditions: in vivo; in short: as §1
[20] = Drug level in noncannulated Sprague-Dawley rat assessed as radioactive drug recovery in feces at 5 mg/kg, iv after 168 hrs by liquid scintillation counting; set-up: dose 5 mg/kg, route intravenous; conditions: in vivo; in short: as §3
[21] = tested on: Plasma; test: Cmax in human plasma at 100 uCi, iv by liquid scintillation counting; set-up: route intravenous; conditions: in vivo; in short: as §1
[22] = Volume of distribution at steady state in Sprague-Dawley rat whole blood at 5 mg/kg, iv by liquid scintillation counting; set-up: dose 5 mg/kg, route intravenous; conditions: in vivo
In short: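 Male Sprague-Dawley rats, single i.v. bolus of [14C]drug, 5 mg/kg. Blood by cardiac puncture from three non-cannulated rats killed at each time from 0.25 to 168 h. Radioactivity counted by liquid scintillation. Noncompartmental parameters taken from a composite profile of mean values per time point, assuming 1 g blood equals 1 ml.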

[23] = Half life in Sprague-Dawley rat whole blood at 5 mg/kg, iv by liquid scintillation counting; set-up: dose 5 mg/kg, route intravenous; conditions: in vivo; in short: as §4
[24] = tested on: Plasma; test: Half life in human plasma at 100 uCi, iv by liquid scintillation counting; in short: as §1
[25] = tested on: Plasma; test: Cmax in Sprague-Dawley rat plasma at 5 mg/kg, iv by liquid scintillation counting; set-up: dose 5 mg/kg, route intravenous; conditions: in vivo; in short: as §4
[26] = Drug level in human assessed as radioactive drug recovery in feces at 100 uCi, iv within 216 hrs by liquid scintillation counting; conditions: in vivo; in short: as §2
[27] = tested on: Plasma; test: Half life in Sprague-Dawley rat plasma at 5 mg/kg, iv by liquid scintillation counting; set-up: dose 5 mg/kg, route intravenous; conditions: in vivo; in short: as §4
[28] = Volume of distribution at steady state in human whole blood at 100 uCi, iv by liquid scintillation counting; conditions: in vivo; in short: as §5

CCCCCOc1ccc(-c2ccc(-c3ccc([14C](=O)N[C@H]4C[C@@H](O)[C@@H](O)NC(=O)[C@@H]5[C@@H](O)[C@@H](C)CN5C(=O)[C@H]([C@H](C)O)NC(=O)[C@H]([C@H](O)[C@@H](O)c5ccc(O)cc5)NC(=O)[C@@H]5C[C@@H](O)CN5C(=O)[C@H]([C@H](C)O)NC4=O)cc3)cc2)cc1 [[14C]-ANIDULAFUNGIN]
Cmax [1]: 3380 ng/mL | CL [2]: 0.356 L/h | Tmax [3]: 1.78 h | Drug uptake [4]: 29.5% | Drug uptake [5]: 40.4% | MRT [6]: 174 h | Drug uptake [7]: 0.56% | t1/2 [8]: 139 h | Drug uptake [9]: 23.1% | Tmax [10]: 0.25 h | Tmax [11]: 1.75 h | Vdss [12]: 57.6 L | Drug uptake [13]: 17.1% | Vdss [14]: 1.056 L/kg | Drug uptake [15]: 33.9% | CL [16]: 0.356 L/h | Cmax [17]: 11.5 ugequiv/ml | Tmax [18]: 0.25 h | MRT [19]: 162 h | Drug uptake [20]: 77.1% | Cmax [21]: 3020 ng/mL | Vdss [22]: 0.696 L/kg | t1/2 [23]: 52.1 h | t1/2 [24]: 119 h | Cmax [25]: 6.84 ugequiv/ml | Drug uptake [26]: 10% | t1/2 [27]: 52.9 h | Vdss [28]: 61.6 L
